This is a sample that favours compounds with a hit; in the whole collection about 5% have one here.
Beta apoptosis: beta cell apoptosis inhibition; 300,000 tested, 0.8% active; protection from apoptosis, % (no concentration beside the values); INS-1E cytokine-induced death, ATP luminescence, 48 h; percent of positive-control rescue, neutral wells zero;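 active = Every replicate reaches about 75%, or at least half do and their mean reaches it too, limit read from the data; inconclusive = At least half of replicates reach the limit but their mean does not; inactive = Under half of replicates reach the limit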;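 also: higher means more ATP so stronger rescue from cytokine killing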
UPR XBP1 act: adaptive UPR (XBP1) activation; activation, % at 20 µM; 330,000 tested, 0.33% active; CHO-XBP1 luciferase reporter, IRE1-XBP1 UPR activation, luminescence; percent of tunicamycin response, DMSO as zero;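 active = versus positive control, 20 µM dose yields 30% or more activation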
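Material – CHO cell line with stable XBP1 luciferase reporter · Buffer or medium – F12 plus 10% FBS · Compound – single point, 20 µM final compound, 1% DMSO · Schedule – 16-18 h cell attachment at 37 °C, then 6 h compound exposure · Signal – Steady-Glo luminescence read · Benchmarks – high control tunicamycin 10 µg/mL final, low control DMSO vehicle only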
T cruzi repl: blocks replication of Trypanosoma cruzi | inhibition, % (concentration not given with the values) | T. cruzi beta-gal in NIH3T3, luminescence, 90 h | AID 1885 | 300,000 tested, 1.4% active;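 active = mean inhibition across valid replicates above about 55%, limit read from the data; inconclusive = mean below that limit but half or more replicates reach it; inactive = mean below it, under half of replicates reach it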;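 also: signal also drops with host cell toxicity which is not excluded here; higher percent means less beta-gal luminescence so fewer parasites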
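Material: NIH/3T3 host cells with β-galactosidase reporter T. cruzi; Input: 5,000 host fibroblasts per well; Medium: DMEM, 2% fetal bovine serum; Compound: 50 nL DMSO compound solution per well; Schedule: 3 h host attachment, then at least 90 h co-culture; Detection: luminescent β-galactosidase signal after 60 min lysis.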
CSC inhib: cancer stem cell inhibition; cancer stem cell-like cells viability, luminescence; inhibition, % at 7.5 µM; 300,000 tested, 1.1% active; in the data active = inhibition above about 75%; inconclusive = no clear call, values can overlap the other calls; tested in HMLE shEcad cells
Mdm2-MdmX inh: inhibitors of human Mdm2/MdmX interaction; O15151+Q00987; SaOS-2 split-luciferase Mdm2/MdmX complementation, luminescence; inhibition, % at 8 µM; 330,000 tested, 3% active; AID 485346;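 active = inhibition of at least 50% at 8 µM in the primary screen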
Target sequence (O15151 whole entry, looked up): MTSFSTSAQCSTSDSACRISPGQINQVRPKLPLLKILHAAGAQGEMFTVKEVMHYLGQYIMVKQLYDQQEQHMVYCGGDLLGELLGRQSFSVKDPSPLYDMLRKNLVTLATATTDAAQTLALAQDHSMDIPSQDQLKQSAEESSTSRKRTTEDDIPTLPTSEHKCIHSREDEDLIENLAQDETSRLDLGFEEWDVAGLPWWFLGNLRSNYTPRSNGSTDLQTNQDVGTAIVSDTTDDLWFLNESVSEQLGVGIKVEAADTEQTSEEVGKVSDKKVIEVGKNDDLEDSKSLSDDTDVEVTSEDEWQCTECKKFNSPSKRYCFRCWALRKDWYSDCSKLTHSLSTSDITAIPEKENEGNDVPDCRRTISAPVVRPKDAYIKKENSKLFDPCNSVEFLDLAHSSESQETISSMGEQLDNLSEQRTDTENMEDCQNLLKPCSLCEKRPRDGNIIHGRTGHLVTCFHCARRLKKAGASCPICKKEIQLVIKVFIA
Target sequence (Q00987 whole entry, looked up): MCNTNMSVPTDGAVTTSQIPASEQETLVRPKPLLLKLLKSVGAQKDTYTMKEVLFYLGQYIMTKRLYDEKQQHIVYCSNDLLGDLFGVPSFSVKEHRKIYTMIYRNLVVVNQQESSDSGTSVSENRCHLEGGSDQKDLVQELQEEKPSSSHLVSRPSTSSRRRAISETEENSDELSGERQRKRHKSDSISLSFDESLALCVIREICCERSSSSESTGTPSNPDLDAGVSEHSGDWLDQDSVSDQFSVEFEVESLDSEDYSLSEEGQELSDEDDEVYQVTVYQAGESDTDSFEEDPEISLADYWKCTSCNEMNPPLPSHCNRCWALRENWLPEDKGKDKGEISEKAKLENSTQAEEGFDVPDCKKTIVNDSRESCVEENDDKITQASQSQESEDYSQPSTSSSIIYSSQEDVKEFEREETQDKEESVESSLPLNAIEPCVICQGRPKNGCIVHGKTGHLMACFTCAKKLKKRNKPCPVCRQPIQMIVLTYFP
UPR CHOP act: activators of apoptotic arm of unfolded protein response (CHOP) | CHO-CHOP luciferase reporter, UPR activation, luminescence; percent of tunicamycin response over DMSO baseline | activation, % at 10 µM | 330,000 tested, 0.34% active;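 active = at 10 µM dose, activation of 40% or more, normalized to positive control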
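Assay system: CHO cells with stable CHOP pathway luciferase reporter; Buffer or medium: F12 plus 10% serum; Times: 16-18 h cell attachment, then 6 h compound exposure, 37 °C; Signal: luciferase luminescence; Read-out basis: percent activation relative to tunicamycin control; Control set: tunicamycin high control, DMSO low control.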
Hits are given with their value.

Results for Cc1cc(Cl)ccc1OCC(=O)Nc1nc(-c2cccnc2)cs1 ?
Beta apoptosis: inactive; UPR XBP1 act: inactive; T cruzi repl: inactive; CSC inhib: inactive; Mdm2-MdmX inh: inactive; UPR CHOP act: inactive

What do the screens show for `Cc1sc2ncnc(N/N=C/c3ccccc3O)c2c1C`?
Beta apoptosis: 85.5; T cruzi repl: inactive; CSC inhib: 104.8

Results for Cc1ccc(-c2csc3nc4c5ccccc5c(NCCCN5CCOCC5)nn4c(=O)c23)cc1 ?
Beta apoptosis: inactive; UPR XBP1 act: inactive; T cruzi repl: inactive; CSC inhib: inactive; Mdm2-MdmX inh: inactive; UPR CHOP act: inactive

Results for CCOC(=O)C(=Cc1ccc(Br)cc1)C(=O)OCC ?
Beta apoptosis: 86.2; T cruzi repl: inactive; CSC inhib: inactive

How did O=C(NC12CC3CC(CC(C3)C1)C2)c1ccc(-c2ccccc2Cl)o1 do in these assays?
Beta apoptosis: inactive; UPR XBP1 act: inactive; T cruzi repl: inconclusive; CSC inhib: 125; Mdm2-MdmX inh: inactive; UPR CHOP act: inactive

Results for CC1CCCN(Cc2csc(N)n2)C1 (centres undefined) ?
Beta apoptosis: inactive; UPR XBP1 act: inactive; T cruzi repl: inactive; CSC inhib: inactive; Mdm2-MdmX inh: inactive; UPR CHOP act: inactive

Results for CC1(C)C[C@@H]2C[C@@](C)(CN2C(=O)c2cc(COc3cccc(C(F)(F)F)c3)on2)C1 ?
Beta apoptosis: 104; UPR XBP1 act: inactive; T cruzi repl: inactive; CSC inhib: 96; Mdm2-MdmX inh: inactive; UPR CHOP act: inactive

What do the screens show for `O=C(NC1CCCCCC1)c1ccc[nH]c1=S`?
Beta apoptosis: inactive; UPR XBP1 act: inactive; T cruzi repl: 58; CSC inhib: inactive; Mdm2-MdmX inh: inactive; UPR CHOP act: inactive

Results for COc1ccc(-c2nc3ccccc3c(=O)n2NC(=S)N(C)C)cc1 ?
Beta apoptosis: inactive; UPR XBP1 act: inactive; T cruzi repl: inactive; CSC inhib: inactive; Mdm2-MdmX inh: inactive; UPR CHOP act: inactive

How did Cc1cc(C)cc(Oc2cc(NC(=O)c3cn(C)nc3C)cc([N+](=O)[O-])c2)c1 do in these assays?
Beta apoptosis: 104; UPR XBP1 act: inactive; T cruzi repl: inactive; Mdm2-MdmX inh: inactive; UPR CHOP act: inactive

Results for Cc1c(C(=O)Nc2ccc(F)cc2)oc2ccc(S(=O)(=O)N3CCC4(CC3)OCCO4)cc12 ?
Beta apoptosis: inactive; UPR XBP1 act: inactive; T cruzi repl: inactive; CSC inhib: inactive; Mdm2-MdmX inh: inactive; UPR CHOP act: inactive

Results for COc1cc(NC(=O)c2ccc(CNc3c(N4CCOCC4)c(=O)c3=O)cc2)cc(OC)c1 ?
Beta apoptosis: inactive; UPR XBP1 act: inactive; T cruzi repl: inactive; CSC inhib: inactive; Mdm2-MdmX inh: inactive; UPR CHOP act: inactive

Results for CC(C)c1ccccc1NC(=O)COC(=O)c1ccc(Cl)c(S(=O)(=O)N2CCCCCC2)c1 ?
UPR XBP1 act: inactive; T cruzi repl: inactive; Mdm2-MdmX inh: inactive; UPR CHOP act: inactive

Results for COc1ccccc1/C=C/C(=O)NCC(=O)N/N=C/c1ccccc1[N+](=O)[O-] ?
Beta apoptosis: inactive; UPR XBP1 act: inactive; T cruzi repl: 61; CSC inhib: inactive; Mdm2-MdmX inh: inactive; UPR CHOP act: inactive

Results for CCOC(=O)Nc1ccc2c(c1)Nc1ccccc1S2 ?
Beta apoptosis: inactive; UPR XBP1 act: inactive; T cruzi repl: 63; CSC inhib: inactive; Mdm2-MdmX inh: inactive; UPR CHOP act: inactive

How did CCc1noc(C)c1C(=O)N1CCCC(C(=O)c2cc(F)ccc2OC)C1 (centres undefined) do in these assays?
Beta apoptosis: inactive; UPR XBP1 act: inactive; T cruzi repl: 55; CSC inhib: inactive; Mdm2-MdmX inh: inactive; UPR CHOP act: inactive

What do the screens show for `Cc1ccccc1S(=O)(=O)Nc1nc2ccccc2nc1N1CCc2ccccc2C1`?
Beta apoptosis: inactive; UPR XBP1 act: inactive; T cruzi repl: inactive; CSC inhib: inactive; Mdm2-MdmX inh: inactive; UPR CHOP act: inactive

How did CCCCn1c(N)c(N(CC(C)C)C(=O)C2CCN(S(=O)(=O)c3ccc(Cl)cc3)CC2)c(=O)[nH]c1=O do in these assays?
Beta apoptosis: inactive; UPR XBP1 act: inactive; T cruzi repl: inactive; CSC inhib: inactive; Mdm2-MdmX inh: inactive; UPR CHOP act: inactive

How did Cc1cc(N2CCN(C)CC2)nc2ccc(NC(=S)NCCN3CCc4ccccc4C3)cc12 do in these assays?
Beta apoptosis: inactive; UPR XBP1 act: inactive; T cruzi repl: 56; CSC inhib: inactive; Mdm2-MdmX inh: inactive; UPR CHOP act: inactive

What do the screens show for `CC(NC(=O)C1CCCCC1)C(c1cccs1)N1CCN(C)CC1` (centres undefined)?
Beta apoptosis: inactive; UPR XBP1 act: inactive; T cruzi repl: inactive; CSC inhib: inactive; Mdm2-MdmX inh: inactive; UPR CHOP act: inactive

How did COc1ccc(-c2cc(C(=O)Nc3cc(C)nn3-c3ccccc3)no2)cc1 do in these assays?
Beta apoptosis: inactive; UPR XBP1 act: inactive; T cruzi repl: inactive; CSC inhib: inactive; Mdm2-MdmX inh: inactive; UPR CHOP act: inactive

How did O=C(Cn1cnc2cc([N+](=O)[O-])ccc2c1=O)Nc1ccc2c(c1)OCO2 do in these assays?
Beta apoptosis: inactive; UPR XBP1 act: inactive; T cruzi repl: 54.9; CSC inhib: inactive; Mdm2-MdmX inh: inactive; UPR CHOP act: inactive

How did CC1=NN(/C(=N\c2nnc(C)s2)Nc2ccc(C(C)(C)C)cc2)[C@H](c2ccc(C)cc2)S1 do in these assays?
Beta apoptosis: inactive; UPR XBP1 act: inactive; T cruzi repl: 57; CSC inhib: inactive; Mdm2-MdmX inh: inactive; UPR CHOP act: inactive

What do the screens show for `CCCCCCSc1cccc(-c2nc3cc(C)ccn3c2NC2CCCCC2)c1`?
Beta apoptosis: inactive; UPR XBP1 act: inactive; T cruzi repl: inactive; CSC inhib: 83; Mdm2-MdmX inh: inactive; UPR CHOP act: inactive

How did COc1cc(/C=C/C(=O)O)ccc1O do in these assays?
UPR XBP1 act: inactive; T cruzi repl: inactive; CSC inhib: inactive; Mdm2-MdmX inh: inactive; UPR CHOP act: inactive

Results for O=C(Nc1ccccc1)Nc1ccccc1-n1ccnc1 ?
Beta apoptosis: inactive; UPR XBP1 act: inactive; T cruzi repl: 60.8; CSC inhib: inactive; Mdm2-MdmX inh: inactive; UPR CHOP act: inactive

What do the screens show for `CN=C1SC(CC(=O)Nc2ccccc2F)C(=O)N1C` (centres undefined)?
Beta apoptosis: inactive; UPR XBP1 act: inactive; T cruzi repl: inactive; CSC inhib: inactive; Mdm2-MdmX inh: inactive; UPR CHOP act: inactive

What do the screens show for `Cc1cc(=O)n2nc(N3CCCC(C(=O)NCc4ccccc4Cl)C3)sc2n1` (centres undefined)?
Beta apoptosis: inactive; UPR XBP1 act: inactive; T cruzi repl: inactive; CSC inhib: inactive; Mdm2-MdmX inh: inactive; UPR CHOP act: inactive

Results for CCC(Sc1nc2ccncc2[nH]1)C(=O)Nc1ccc(C)c(Cl)c1 (centres undefined) ?
Beta apoptosis: inactive; UPR XBP1 act: inactive; T cruzi repl: 62; CSC inhib: inactive; Mdm2-MdmX inh: inactive; UPR CHOP act: inactive

What do the screens show for `CC(OC(=O)c1ccncc1)C(=O)NC1CCCC1` (centres undefined)?
Beta apoptosis: inactive; UPR XBP1 act: inactive; T cruzi repl: inactive; CSC inhib: inactive; Mdm2-MdmX inh: inactive; UPR CHOP act: inactive

What do the screens show for `OC(CN1CCN(c2ccccn2)CC1)Cn1c2ccc(Cl)cc2c2cc(Cl)ccc21` (centres undefined)?
Beta apoptosis: inactive; UPR XBP1 act: inactive; T cruzi repl: inactive; CSC inhib: 105; Mdm2-MdmX inh: inactive; UPR CHOP act: inactive

Source: PubChem (several laboratories)
